Screening data as filed in PubChem.
Hits are enriched below; roughly 2.1% of the tested compounds scored in any of these assays.
APJ antag: APJ receptor antagonism; P35414; CHO-K1 APJ beta-arrestin complementation, luminescence; inhibition, % at 20 µM; 330,000 compounds, 0.32% hits;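 active means inhibition above about 40% at 20 µM, limit read from the data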;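 further: cells challenged with 10 nM apelin-13 agonist together with compound; plate controls were apelin-13 plus DMSO wells for no effect and DMSO wells lacking apelin-13 for full effect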
EBI2 antag: EBI2 (human) antagonism | P32249 | EBI2 beta-arrestin recruitment, luminescence, 7a,25-OHC stimulated | inhibition, % at 5 µM | 360,000 compounds, 0.81% hits; in the data active means inhibition above about 38%;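 further: enzyme fragment complementation signal reports receptor beta-arrestin coupling in cells; 0% = agonist plus DMSO wells and 100% = wells without agonist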
HTR2A ag: agonists of mouse serotonin 5-HT2A receptor (HTR2A); 360,000 compounds, 0.66% hits; AID 624169; P35363; activation, % at 7.6 µM; CHO-K1 mHTR2A beta-arrestin complementation, luminescence; percent of 30 µM serotonin response;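 active means activation above a run cutoff, the mean activation of all tested compounds plus 3 SD, cut at about 14% in these data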;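 further: 0% = plate median of compound wells and 100% = 30 µM serotonin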
CCR6 antag: blocks CCL20-driven beta-arrestin recruitment at human CCR6. inhibition, % at 20 µM. CHO-K1 CCR6 PathHunter beta-arrestin, luminescence, CCL20-stimulated. P51684. 340,000 compounds, 0.49% hits. AID 493098;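 active means compounds whose inhibition of the agonist-driven luminescence signal at 20 µM reaches about 50%, limit read from the data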;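 further: cells stimulated with CCL20 at 14 nM final; plate controls were DMSO with CCL20 for no effect and DMSO without agonist for full effect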
APJ ag: activates the human apelin receptor APJ; activation, % at 20 µM; P35414; CHO-K1 APJ PathHunter beta-arrestin, luminescence; 0% DMSO wells, 100% apelin; 330,000 compounds, 0.11% hits;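 active means activation more than six SD over the plate average, tested at 20 µM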;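 further: 0% = DMSO alone and 100% = apelin-13 at 10 nM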
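Assay system – PathHunter CHO-K1 APJ (AGTRL-1) beta-arrestin reporter cells · Compound – one dose, 20 µM compound, 1% DMSO · Timing – compound 90 min 25 °C, reagent 1 h · Measured by – luminescence from split beta-galactosidase complementation, Galacton Star/Emerald II substrate · Measure – beta-arrestin recruitment to APJ as agonist activity, luminescent signal · Benchmarks – DMSO vs Apelin-13 10 nM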
CXCR6 block: CXCR6 (human) receptor inhibition. CHO-K1 PathHunter CXCR6 beta-arrestin, luminescence. AID 602244. inhibition, % at 20 µM. 360,000 compounds, 0.36% hits; in the data active means inhibition above about 34%, passing the limit was not always enough;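 further: antagonist mode with CXCL16 agonist at 10 nM final; 0% = 10 nM CXCL16 with DMSO and 100% = unstimulated wells without agonist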
Target sequence (O00574 whole entry, looked up): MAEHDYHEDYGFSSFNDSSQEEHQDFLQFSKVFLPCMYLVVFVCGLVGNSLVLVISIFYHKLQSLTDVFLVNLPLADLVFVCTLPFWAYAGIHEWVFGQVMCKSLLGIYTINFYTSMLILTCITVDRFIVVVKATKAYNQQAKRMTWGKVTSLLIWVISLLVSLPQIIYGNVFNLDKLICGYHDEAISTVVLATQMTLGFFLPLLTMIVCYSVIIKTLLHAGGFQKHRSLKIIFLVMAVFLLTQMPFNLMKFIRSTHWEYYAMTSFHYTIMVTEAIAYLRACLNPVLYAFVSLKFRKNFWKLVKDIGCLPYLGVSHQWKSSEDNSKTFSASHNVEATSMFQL
APJ antag confirm: APJ receptor antagonism confirmation; inhibition, % at 20 µM; APJ beta-arrestin recruitment, luminescence, antagonist mode; shares compounds with APJ antag; 950 compounds, 66% hits; AID 2766; in the data active means inhibition above about 50%
* = called active by the depositor; . = no result given.

SMILES	APJ antag	EBI2 antag	HTR2A ag	CCR6 antag	APJ ag	CXCR6 block	APJ antag confirm
Cc1nn(-c2nc3ccccc3[nH]2)c(N)c1-c1ccc(Cl)cc1	46*	27	0	43	-6	34	0
CC(=O)c1cccc(NC(=O)c2c(F)c(F)c(F)c(F)c2F)c1	2	6	8	-15	2	-17	.
ON1C(c2ccccc2C(F)(F)F)N(O)[C@H]2CCCC[C@H]21 (stereo partly drawn)	40*	0	4	29	-8	20	38
NC(=S)NNC(=S)Nc1ccccc1	41*	-7	-4	5	-4	7	53*
N/C(=N\OC(=O)CCCc1ccccc1)c1cccc([N+](=O)[O-])c1	-17	3	-3	-4	14	-13	.
CC(C)Oc1cccc(C(=O)NC(=S)Nc2cccnc2)c1	42*	-1	-6	38	-5	21	50*
COc1ccc(-c2nc3c(c(=O)[nH]c(=O)n3Cc3ccccc3)n2C)cc1	-2	10	-6	6	-3	15	.
CN(C)c1ccc(/C=C2\C(=N)N3C(=NC2=O)Sc2cc(S(C)(=O)=O)ccc23)cc1	53*	.	.	.	11	.	49
O=C(c1ccc(NC(=S)NCc2ccc(Cl)cc2)cc1)N1CCCCC1	-8	-6	4	-2	0	2	.
C[C@H](CO)N1C[C@H](C)[C@@H](CN(C)C(=O)Nc2ccc(C(F)(F)F)cc2)Oc2c(NC(=O)CCC(F)(F)F)cccc2C1=O	-4	0	1	15	-1	-6	.
Cc1cc(OCC(=O)N(Cc2ccco2)C2CCS(=O)(=O)C2)cc(C)c1Cl (stereo not drawn)	8	0	5	9	-2	4	.
O=C(CSc1n[nH]c(=O)n1C1CC1)c1c[nH]c2ccccc12	-12	-2	1	-3	1	5	.
COc1ccc(Br)cc1CN(C)C(=O)c1cnc(C)cn1	17	-10	6	12	-6	15	.
CCCc1nc2c(Cl)cc(C(F)(F)F)cn2c1Cc1ccc(OC)cc1C	.	21	3	.	.	4	.
CCCCN1CC(N(C)CCN(C)C)CS1(=O)=O (stereo not drawn)	.	0	6	.	.	-3	.
Oc1c(N=Nc2ccccn2)ccc2ccccc12	68*	36	-12	50*	-12	32	113*
COc1ccc(-c2c3c(nc4sc(C(=O)Nc5cc(C)on5)c(N)c24)CCC3)cc1	55*	25	-1	9	-17	10	30
OC1CN=C2CCCc3c2n(c2ccc(Cl)cc32)C1 (stereo not drawn)	61*	18	-9	68*	-11	52*	101*
C(=C\c1ccccc1)/CN1CCN(C(c2nnnn2C2CCCCC2)C2CC2)CC1 (stereo not drawn)	.	20	4	.	.	4	.
COc1ccc(S(=O)(=O)NC(C)C(=O)Nc2ccc3c(c2)OCCO3)cc1OC (stereo not drawn)	47*	-9	1	5	-4	-12	25
CCOc1ccccc1N1CC(C(=O)N2CCOCC2)CC1=O (stereo not drawn)	3	-3	3	4	-3	-6	.
COc1ccc(CN2CCN(c3ccccn3)CC2)c(OC)c1C	-2	7	3	6	-5	7	.
C/C(=N\NC(=S)Nc1cc(S(=O)(=O)N2CCOCC2)ccc1Cl)c1ccccc1F	9	-1	-4	33	2	11	.
CCOC(=O)C1=CCN(S(=O)(=O)c2ccccc2F)C1c1cccc(Br)c1 (stereo not drawn)	.	5	-3	.	.	0	.
CC(C)c1ccc(/C=C/C(=O)Nc2nc3ccc([N+](=O)[O-])cc3s2)cc1	24	9	1	12	-1	3	.
SMILES	APJ antag	EBI2 antag	HTR2A ag	CCR6 antag	APJ ag	CXCR6 block	APJ antag confirm
COc1cccc(N=C2NC(=O)/C(=C/c3cc([N+](=O)[O-])ccc3O)S2)c1	41*	16	2	35	-8	26	52*
COc1ccc(C(=O)c2ccc(N3CCOCC3)c([N+](=O)[O-])c2)cc1	-10	10	1	10	-3	5	.
CCCCS(=O)(=O)/C=C\C=C/S(=O)(=O)CCCC	69*	51*	-4	81*	-7	78*	89*
CCOc1ccc(NC(=S)NNc2ccnc3cc(Cl)ccc23)cc1	-3	17	-8	13	6	3	.
O=C1Nc2ccc(Br)cc2C1=Nc1ccc(-c2nnc3n2CCCCC3)cc1	49*	.	.	.	-19	.	126*
CCCCN(C)CCNC(=O)CN1C(=O)CSc2ccc(S(=O)(=O)N3CCCCC3)cc21	49*	-11	3	15	-5	-7	-27
CCCC12CN(C(=O)c3ccco3)CC(CCC)(CN(C(=O)c3ccco3)C1)C2=O	4	1	5	21	-7	6	.
Cc1[nH]n(-c2ccccc2)c(=O)c1C(c1ccc(O)c([N+](=O)[O-])c1)c1c(C)[nH]n(-c2ccccc2)c1=O	40*	11	-1	45	-4	21	41
CS(=O)(=O)N(CC(=O)N1CCCC1)c1cc(C(F)(F)F)ccc1Cl	27	2	4	4	-2	-2	.
COc1ccccc1-c1ccc2c(c1)C(C)(Cc1ccccc1C#N)C(=O)N2 (stereo not drawn)	.	7	7	.	.	5	.
Cc1cc(C(=O)CCC(=O)N(C)CC(=O)Nc2ccc(OC(F)(F)F)cc2)c(C)s1	17	14	-3	8	-3	-3	.
COc1cc2c(=O)n(Cc3ccccc3)c(=O)n(CC(=O)NCC3CCCO3)c2cc1OC (stereo not drawn)	40*	3	4	3	-1	-4	7
Cc1ccc(S(=O)(=O)N/N=C/c2ccc3nccnc3c2)cc1	58*	10	6	56*	-11	18	88*
CCOc1cc(/C=C2\SC(=O)N(CC(=O)Nc3ccccc3F)C2=O)cc([N+](=O)[O-])c1O	54*	6	1	40	-7	28	79*
O=C(OCC(=O)c1ccc[nH]1)c1ccccc1	6	-2	3	2	-4	-2	.
Cc1nc2ccccc2c(=O)n1-c1cccc(NC(=O)c2cccs2)c1	-2	-4	-3	-2	13	-3	.
COc1ccc(C(=O)/C=C/C(=O)N(CC(=O)NC2CCCCC2)CC2CCCO2)c(O)c1 (stereo not drawn)	56*	6	-10	87*	-4	68*	110*
O=C1ON=C(c2ccccc2)/C1=C/c1ccc(O)c(O)c1	42*	-3	7	45	-8	28	68*
Cc1cc(C)nc(Nc2nc(-c3ccccc3)cs2)n1	-19	10	-2	7	-1	-4	.
N#Cc1cnc(Nc2nc3ccccc3o2)nc1-c1ccccc1	52*	18	-3	55*	-12	16	-2
Cc1cc(C)n(CCc2nc(-c3ccco3)cs2)n1	56*	-5	-2	18	-11	7	20
